Experimental data taken from article PMC3963287 (Bioorganic & medicinal chemistry letters, 2014).

How the values were obtained:
[1] = system: long chain fatty acyl-CoA synthetase (ACSL); experiment: Inhibition of ACSL activity in solubilized brain endothelial bEND3 cells; type: biochemical
[2] = system: ACSL in bEND3 brain endothelial cells; experiment: In situ [14C]-palmitate incorporation into extractable lipids of bEND3 cells; type: cell-based; details: for Inhibition of [14C]-palmitate incorporation into extractable lipids: compounds at 15 μM, Figure 3A; for Potency ratio (rank order) for inhibition of [14C]-palmitate incorporation into extractable lipids: triacsin C at 1.5 μM, all other compounds at 15 μM
Procedure, shortened: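 bEND3 brain endothelial cells incubated with [14C]-palmitate, with test compounds at 15 μM or the reference ACSL inhibitor at 1.5 μM. Radioactivity measured in extractable lipid (fmoles [14C]-palmitate/μg lipid), aqueous fraction and media; total recovery summed from lipid, aqueous and media. Compared to untreated controls by one-way ANOVA with Dunnett's t test; n = 3–9 independent experiments.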

[3] = system: leukocyte recruitment (rolling, adhesion, extravasation); experiment: L-NAME induced leukocyte recruitment in post-capillary venules of the mesentery; type: in vivo; details: 120 minutes; for Inhibition of leukocyte rolling, adhesion and extravasation: 5 or 50 μM compound 1, 50 μM compound 9
rotavirus = details: cited from earlier work
[4] = system: leukocyte recruitment (rolling, adhesion, extravasation); details: 5μM; cited from earlier work
[5] = aqueous; no reference given; cited from earlier work

CCC/C=C/C/C=C/C=C/CNc1ccc(C(=O)O)cc1 [Compound 1]
Potency relative to triacsin C in the ACSL assay [1]: one-tenth as potent as triacsin C
Inhibition of [14C]-palmitate incorporation into extractable lipids [2]: significant inhibition
Potency ratio (rank order) for inhibition of [14C]-palmitate incorporation into extractable lipids [2]: triacsin C > 3 > 1 > 4 > 9 = 7 > 2
Rolling, adhesion and extravasation rates / recruitment ([3]; 5 μM): inhibited the recruitment to about half the extent as at 50 μm
Rolling, adhesion and extravasation rates / recruitment ([3]; 50 μM): not different from each other nor were they different from vehicle alone
Inhibition of leukocyte rolling, adhesion and extravasation [3]: significantly inhibited rolling, adhesion, and extravasation
Potency relative to triacsin C as inhibitor of rotavirus replication (rotavirus): at least twice as potent as triacsin C

CCC/C=C/C/C=C/C=N/N1CCCS1(=O)=O [Compound 2]
Folds less active compared with compound 3 [1]: > 30 folds
Potency ratio (rank order) for inhibition of [14C]-palmitate incorporation into extractable lipids [2]: triacsin C > 3 > 1 > 4 > 9 = 7 > 2

C=CCCCCCCCCCNc1ccc(C(=O)O)cc1 [Compound 3]
Inhibition of [14C]-palmitate incorporation into extractable lipids [2]: significant inhibition
Potency ratio (rank order) for inhibition of [14C]-palmitate incorporation into extractable lipids [2]: triacsin C > 3 > 1 > 4 > 9 = 7 > 2

C=CCCCCCCCCCNc1ccc(C(=O)O)c(O)c1 [Compound 4]
Inhibition of [14C]-palmitate incorporation into extractable lipids [2]: significant inhibition
Potency ratio (rank order) for inhibition of [14C]-palmitate incorporation into extractable lipids [2]: triacsin C > 3 > 1 > 4 > 9 = 7 > 2

CCC/C=C/C/C=C/CN(O)/N=N/c1ccc(C(=O)O)cc1 [Compound 7]
Inhibition of [14C]-palmitate incorporation into extractable lipids [2]: significant inhibition
Potency ratio (rank order) for inhibition of [14C]-palmitate incorporation into extractable lipids [2]: triacsin C > 3 > 1 > 4 > 9 = 7 > 2

CCC/C=C/C/C=C/C=C/CNN1CCCS1(=O)=O [Compound 8]
Folds less active compared with compound 3 [1]: > 30 folds

C=CCCCCCCCCCNO [Compound 9]
Inhibition of [14C]-palmitate incorporation into extractable lipids [2]: significant inhibition
Potency ratio (rank order) for inhibition of [14C]-palmitate incorporation into extractable lipids [2]: triacsin C > 3 > 1 > 4 > 9 = 7 > 2
Rolling, adhesion and extravasation rates / recruitment ([3]; 50 μM): about as effective as compound 1 at 5 μM
Inhibition of leukocyte rolling, adhesion and extravasation [3]: significantly inhibited rolling, adhesion, and extravasation

CCC/C=C/C/C=C/C=C/C=N/NN=O [Triacsin C, reference compound]
Neutrophil recruitment in a model of ischemia [4]: virtually abolished neutrophil recruitment
Times more potent than compound 3 [1]: about 10 times
Potency ratio (rank order) for inhibition of [14C]-palmitate incorporation into extractable lipids [2]: triacsin C > 3 > 1 > 4 > 9 = 7 > 2
Rolling, adhesion and extravasation rates / recruitment ([3]; 5 μM): not different from each other nor were they different from vehicle alone

CCCCCCCCCCCCCCCC(=O)SCCNC(=O)CCNC(=O)[C@H](O)C(C)(C)COP(=O)(O)OP(=O)(O)OC[C@H]1O[C@@H](n2cnc3c(N)ncnc32)[C@H](O)[C@@H]1OP(=O)(O)O [palmitoyl CoA]
Water solubility [5]: about 1.74 g/L
